Test [1] concerns the target T1, Histone deacetylase 3 (Homo sapiens, UniProt O15379). As to the kind of experiment: Inhibition of HDAC3 in human U937 cells assessed as increase in acetylated-histone H3 level at 10 to 40 uM incubated for 18 hrs by Western blot method. The test is classed as cell-based. Summed up:
(§1)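 U937 cells were treated with 10–40 µM compound, with a 1% DMSO vehicle control. Cells were then lysed and the lysates run on SDS-PAGE and transferred to PVDF. Blots were probed for histone H3 acetyl-Lys9, which reports class I HDAC (1, 2, 3) inhibition, with GAPDH as the loading control. Repeat trials were run.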

The target in test [2] is T2, Protein deacetylase HDAC6 (Homo sapiens) (UniProt Q9UBN7).
T2 sequence (whole entry): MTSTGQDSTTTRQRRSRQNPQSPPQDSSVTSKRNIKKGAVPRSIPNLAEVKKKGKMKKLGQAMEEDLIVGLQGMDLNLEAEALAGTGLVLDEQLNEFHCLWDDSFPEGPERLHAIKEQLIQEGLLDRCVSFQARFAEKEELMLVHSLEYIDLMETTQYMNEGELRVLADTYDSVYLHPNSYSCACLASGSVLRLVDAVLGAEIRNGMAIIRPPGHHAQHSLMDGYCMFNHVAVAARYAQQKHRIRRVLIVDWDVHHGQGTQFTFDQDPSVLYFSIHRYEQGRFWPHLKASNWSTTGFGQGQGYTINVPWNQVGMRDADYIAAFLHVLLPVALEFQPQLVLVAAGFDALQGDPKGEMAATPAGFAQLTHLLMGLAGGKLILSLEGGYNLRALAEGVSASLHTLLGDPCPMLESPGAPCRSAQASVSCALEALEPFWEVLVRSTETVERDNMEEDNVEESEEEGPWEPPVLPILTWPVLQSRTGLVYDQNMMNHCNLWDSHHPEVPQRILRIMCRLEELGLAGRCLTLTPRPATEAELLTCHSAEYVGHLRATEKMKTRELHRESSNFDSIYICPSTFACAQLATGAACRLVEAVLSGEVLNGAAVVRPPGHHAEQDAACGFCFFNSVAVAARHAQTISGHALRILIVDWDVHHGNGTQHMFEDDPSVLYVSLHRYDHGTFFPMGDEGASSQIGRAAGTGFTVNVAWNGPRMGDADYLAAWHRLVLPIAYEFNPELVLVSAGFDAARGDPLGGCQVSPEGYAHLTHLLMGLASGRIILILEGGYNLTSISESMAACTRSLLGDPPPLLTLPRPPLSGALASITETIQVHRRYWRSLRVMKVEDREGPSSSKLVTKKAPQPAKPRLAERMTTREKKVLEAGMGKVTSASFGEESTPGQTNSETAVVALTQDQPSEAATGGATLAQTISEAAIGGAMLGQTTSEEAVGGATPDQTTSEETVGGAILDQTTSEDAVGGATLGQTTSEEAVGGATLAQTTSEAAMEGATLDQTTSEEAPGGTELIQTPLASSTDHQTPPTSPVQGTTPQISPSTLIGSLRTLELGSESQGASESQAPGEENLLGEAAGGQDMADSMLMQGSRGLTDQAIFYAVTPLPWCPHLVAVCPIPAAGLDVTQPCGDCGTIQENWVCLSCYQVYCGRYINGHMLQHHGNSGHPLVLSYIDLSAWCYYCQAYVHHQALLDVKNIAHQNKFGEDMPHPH
Put plainly: Inhibition of HDAC6 in human U937 cells assessed as increase in acetylated-alpha-tubulin level incubated for 18 hrs by Western blot method. The format is cell-based. In short, it runs like this:
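U937 cells were treated with inhibitor at 10–40 µM, with 1% DMSO as vehicle control. Cells were then lysed, run on SDS-PAGE, transferred to PVDF and western-blotted for acetyl-Lys40 α-tubulin, with acetyl-Lys9 histone H3 as the class I marker. GAPDH was probed as a loading control, and trials were repeated.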

The target of test [3] is T3, Histone deacetylase 2 (Homo sapiens, UniProt Q92769). Put plainly: Inhibition of HDAC2 in human U937 cells assessed as increase in acetylated-histone H3 level at 10 to 40 uM incubated for 18 hrs by Western blot method. The format is cell-based. Summed up: as §1
T3 sequence (Q92769 whole entry): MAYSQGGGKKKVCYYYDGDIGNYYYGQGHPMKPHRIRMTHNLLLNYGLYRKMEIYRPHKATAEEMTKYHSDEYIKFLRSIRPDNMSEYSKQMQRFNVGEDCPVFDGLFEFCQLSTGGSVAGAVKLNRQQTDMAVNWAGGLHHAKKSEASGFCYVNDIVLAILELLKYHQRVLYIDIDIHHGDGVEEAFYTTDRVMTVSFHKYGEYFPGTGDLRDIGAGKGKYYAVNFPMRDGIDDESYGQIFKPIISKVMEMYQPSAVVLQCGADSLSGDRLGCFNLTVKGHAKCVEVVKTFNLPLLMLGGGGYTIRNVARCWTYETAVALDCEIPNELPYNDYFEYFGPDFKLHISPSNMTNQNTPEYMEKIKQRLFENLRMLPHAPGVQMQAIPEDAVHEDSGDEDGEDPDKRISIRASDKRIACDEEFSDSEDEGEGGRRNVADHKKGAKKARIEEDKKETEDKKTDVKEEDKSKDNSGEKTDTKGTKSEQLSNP
Test [4] is filed under the species Homo sapiens. Put plainly: Inhibition of HDAC in human HeLa-S3 cells lysates assessed as remaining enzyme activity at 1.2 x 10^-5 M pre-incubated for 15 mins before HDAC-Glo I/II substrate addition and measured after 30 mins post substrate addition. The format is cell-free.
The species named for test [5] is Homo sapiens. As to the kind of experiment: Inhibition of HDAC in human HeLa-S3 cells lysates assessed as remaining enzyme activity at 1.5 x 10^-6 M pre-incubated for 15 mins before HDAC-Glo I/II substrate addition and measured after 30 mins post substrate addition. The format is cell-free.
For test [6], the target named is T1, Histone deacetylase 3. As to the kind of experiment: Inhibition of HDAC3 (unknown origin) assessed as remaining enzyme activity at 0.25 uM by ELISA-based assay. In short, it runs like this:
(§2)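 Isoform screen by ELISA-based HDAC activity assay against HDAC1, HDAC2, HDAC3 and HDAC6. Each analog was tested at one final concentration: 0.025, 0.125, 0.25 or 1.25 µM. Read-out is percent deacetylase activity remaining, given as the mean with standard error of at least two independent trials.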

For test [7], the target named is T2, Protein deacetylase HDAC6 (Homo sapiens). Put plainly: Inhibition of HDAC6 (unknown origin) assessed as remaining enzyme activity at 0.25 uM by ELISA-based assay. Summed up: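 Single-concentration isoform screen using an ELISA-based HDAC activity assay, run in parallel against HDAC1, HDAC2, HDAC3 and HDAC6. Read-out is percent deacetylase activity remaining, given as the mean of at least two independent trials with standard error.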

Test [8] is filed under the species Homo sapiens. Put plainly: Inhibition of HDAC in human HeLa-S3 cells lysates assessed as remaining enzyme activity at 6 x 10^-6 M pre-incubated for 15 mins before HDAC-Glo I/II substrate addition and measured after 30 mins post substrate addition. The test is classed as cell-free.
Test [9] addresses T1, Histone deacetylase 3. Put plainly: Inhibition of HDAC3 (unknown origin) assessed as remaining enzyme activity at 5 x 10^-7 M by ELISA-based assay.
The species entered for test [10] is Homo sapiens. As to the kind of experiment: Inhibition of HDAC in human HeLa-S3 cells lysates assessed as remaining enzyme activity at 7.5 x 10^-7 M pre-incubated for 15 mins before HDAC-Glo I/II substrate addition and measured after 30 mins post substrate addition. The test is classed as cell-free.
Test [11] addresses T3, Histone deacetylase 2. As to the kind of experiment: Inhibition of HDAC2 (unknown origin) assessed as remaining enzyme activity at 0.25 uM by ELISA-based assay. Summed up: as §2
In test [12] the target is Histone deacetylase 1 (Homo sapiens, UniProt Q13547). As to the kind of experiment: Inhibition of HDAC1 (unknown origin) assessed as remaining enzyme activity at 0.25 uM by ELISA-based assay. In short, it runs like this:
as §2

For test [13], the target named is T3, Histone deacetylase 2. Put plainly: Inhibition of HDAC2 (unknown origin) assessed as remaining enzyme activity at 5 x 10^-7 M by ELISA-based assay.

Calls of active or inactive are those of the source. The calls are words filed in the database; no cut-off is given here.

T1 sequence (O15379 whole entry): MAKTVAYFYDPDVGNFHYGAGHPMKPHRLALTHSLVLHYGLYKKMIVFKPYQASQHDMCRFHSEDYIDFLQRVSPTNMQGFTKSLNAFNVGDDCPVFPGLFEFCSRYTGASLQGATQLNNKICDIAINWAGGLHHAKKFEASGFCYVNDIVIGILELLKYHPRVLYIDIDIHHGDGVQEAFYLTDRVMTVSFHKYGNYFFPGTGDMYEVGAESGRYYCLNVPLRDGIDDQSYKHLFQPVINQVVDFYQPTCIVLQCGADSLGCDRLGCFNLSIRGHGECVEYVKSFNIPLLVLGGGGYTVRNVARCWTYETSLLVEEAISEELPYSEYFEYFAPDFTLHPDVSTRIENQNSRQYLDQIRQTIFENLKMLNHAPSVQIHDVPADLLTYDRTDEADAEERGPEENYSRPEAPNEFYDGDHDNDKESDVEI
Chain of Histone deacetylase 1 (Q13547 whole entry): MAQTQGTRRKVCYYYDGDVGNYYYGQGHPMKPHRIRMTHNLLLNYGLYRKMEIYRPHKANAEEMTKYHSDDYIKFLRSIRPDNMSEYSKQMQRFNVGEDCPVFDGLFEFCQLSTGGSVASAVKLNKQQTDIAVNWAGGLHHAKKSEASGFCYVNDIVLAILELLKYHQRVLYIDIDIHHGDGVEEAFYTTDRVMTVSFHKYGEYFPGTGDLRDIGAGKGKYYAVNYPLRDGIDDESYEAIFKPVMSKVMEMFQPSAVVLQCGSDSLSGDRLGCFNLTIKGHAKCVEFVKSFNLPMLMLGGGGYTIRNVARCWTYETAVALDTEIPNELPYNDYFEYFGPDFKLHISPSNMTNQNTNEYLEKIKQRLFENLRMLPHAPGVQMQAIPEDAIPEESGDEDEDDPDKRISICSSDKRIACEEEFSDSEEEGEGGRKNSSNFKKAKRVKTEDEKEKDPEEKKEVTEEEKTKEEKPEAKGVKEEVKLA

For the compound `O=C(CCCC(CCC(=O)Nc1ccccc1)Cc1ccccc1)NO` (stereo not drawn), the inhibition entry in [1] and in [3] was “Active” throughout. Besides, in test [2], the inhibition entry was “Dose-dependent effect”.
For `CCCCC(CCCC(=O)NO)CCC(=O)Nc1ccccc1` (stereo not drawn), the Activity in test [4] was 23%; in [5] it was 88%; in test [6], 74 to 92%; in [7] it was 35%; in test [8], 42%; in test [9], 83%. Moreover, the Activity in test [10] was 101%; in [11], 83%; in test [12], 81 to 84%; in test [13] it was 73%.

The values are drawn from ChEMBL document CHEMBL4052702 (Bioorg Med Chem Lett, 2017).
